Source: ChEMBL document CHEMBL4177648, “Benzofuran-dihydropyridine hybrids: A new class of potential bone anabolic agents” (Bioorg Med Chem, 2017)
The source made the active and inactive calls. No cut-off for these calls is given here.

Legend:
Calvarial osteoblast [1] = assay: Anabolic activity in rat calvarial osteoblasts assessed as induction of alkaline phosphatase activity at 1 pM after 48 hrs in presence of beta-glycerophosphate and ascorbic acid by p-nitrophenyl phosphate substrate based assay (reference value: 1 to 1.21); type: functional
Calvarial osteoblast [2] = assay: Anabolic activity in rat calvarial osteoblasts assessed as induction of alkaline phosphatase activity at 100 pM after 48 hrs in presence of beta-glycerophosphate and ascorbic acid by p-nitrophenyl phosphate substrate based assay (reference value: 1 to 1.21); type: functional
Calvarial osteoblast [3] = assay: Anabolic activity in rat calvarial osteoblasts assessed as induction of alkaline phosphatase activity at 10 nM after 48 hrs in presence of beta-glycerophosphate and ascorbic acid by p-nitrophenyl phosphate substrate based assay (reference value: 1 to 1.21); type: functional
Calvarial osteoblast [4] = assay: Anabolic activity in rat calvarial osteoblasts assessed as induction of alkaline phosphatase activity at 1 uM after 48 hrs in presence of beta-glycerophosphate and ascorbic acid by p-nitrophenyl phosphate substrate based assay (reference value: 1 to 1.21); type: functional
Calvarial osteoblast [5] = assay: Anabolic activity in rat calvarial osteoblasts assessed as induction of alkaline phosphatase activity at 100 uM after 48 hrs in presence of beta-glycerophosphate and ascorbic acid by p-nitrophenyl phosphate substrate based assay (reference value: 1 to 1.21); type: functional
Calvarial osteoblast [6] = assay: Induction of mineralization in rat calvarial osteoblasts at 1 uM after 21 days by Alizarin-red dye based assay; type: functional, cell-based
Method in brief: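 Rat pup calvarial osteoblasts were seeded at 1×10^4 cells/well in differentiation medium with compound. Medium was changed every other day for 21 days. Cells were fixed in 4% paraformaldehyde and stained with 40 mM Alizarin red (pH 4.5). Stain was extracted with 10% acetic acid, heated to 85 °C, and neutralised with NH4OH. Absorbance was read at 405 nm.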

Calvarial osteoblast [7] = assay: Upregulation of ALP mRNA levels in rat calvarial osteoblasts at 1 uM after 48 hrs by qRT-PCR analysis relative to control; type: functional
Method in brief: (§1)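 Rat pup calvarial osteoblasts were treated for 48 h with compound. Total RNA was extracted with TRIzol and checked by A260 and A260/A280. qRT-PCR used 45 cycles (94 °C, 62 °C, 72 °C steps) and was normalised to GAPDH. Fold change is over untreated cells; n=5, mean ± SEM.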

Calvarial osteoblast [8] = assay: Upregulation of Osx mRNA levels in rat calvarial osteoblasts at 1 uM after 48 hrs by qRT-PCR analysis relative to control; type: functional; method in brief: as §1
Calvarial osteoblast [9] = assay: Upregulation of Col1 mRNA levels in rat calvarial osteoblasts at 1 uM after 48 hrs by qRT-PCR analysis relative to control; type: functional; method in brief: as §1
Calvarial osteoblast [10] = assay: Upregulation of Runx2 mRNA levels in rat calvarial osteoblasts at 1 uM after 48 hrs by qRT-PCR analysis relative to control; type: functional; method in brief: as §1
Calvarial osteoblast [11] = assay: Upregulation of Bmp2 mRNA levels in rat calvarial osteoblasts at 1 uM after 48 hrs by qRT-PCR analysis relative to control; type: functional; method in brief: as §1
Calvarial osteoblast [12] = assay: Anabolic activity in rat calvarial osteoblasts assessed as induction of alkaline phosphatase activity after 48 hrs in presence of beta-glycerophosphate and ascorbic acid by p-nitrophenyl phosphate substrate based assay; type: functional, cell-based

## CCOC(=O)C1=C(C)NC2=C(C(=O)CC(C)(C)C2)C1c1cc(C(C)(C)C)c2oc(C(=O)c3ccc(OC)cc3)cc2c1 (centres undefined)
Calvarial osteoblast [1]
  OD: 1.04
Calvarial osteoblast [2]
  OD: 1.53
Calvarial osteoblast [3]
  OD: 1.47
Calvarial osteoblast [4]
  OD: 1.15
Calvarial osteoblast [5]
  OD: 0.36

## CCOC(=O)C1=C(C)NC2=C(C(=O)CCC2)C1c1cc(C(C)CC)c2oc(C(=O)c3ccc([N+](=O)[O-])cc3)cc2c1 (centres undefined)
Calvarial osteoblast [1]
  OD: 1.12
Calvarial osteoblast [2]
  OD: 0.82
Calvarial osteoblast [3]
  OD: 0.89
Calvarial osteoblast [4]
  OD: 0.69
Calvarial osteoblast [5]
  OD: 0.37

## CCOC(=O)C1=C(C)NC2=C(C(=O)CC(C)(C)C2)C1c1ccccc1 (centres undefined)
Calvarial osteoblast [1]
  OD: 1.03
Calvarial osteoblast [2]
  OD: 1.41
Calvarial osteoblast [3]
  OD: 1.41
Calvarial osteoblast [4]
  OD: 1.23
Calvarial osteoblast [5]
  OD: 0.58

## CCC(C)c1cc(C=O)cc2cc(C(=O)c3ccc([N+](=O)[O-])cc3)oc12 (centres undefined)
Calvarial osteoblast [1]
  OD: 1.04
Calvarial osteoblast [2]
  OD: 0.66
Calvarial osteoblast [3]
  OD: 0.73
Calvarial osteoblast [4]
  OD: 1.08
Calvarial osteoblast [5]
  OD: 0.31

## CCC(C)c1cc(C2C(C(=O)OC)=C(C)NC3=C2C(=O)CCC3)cc2cc(C(=O)c3ccc([N+](=O)[O-])cc3)oc12 (centres undefined)
Calvarial osteoblast [1]
  OD: 0.65
Calvarial osteoblast [2]
  OD: 0.72
Calvarial osteoblast [3]
  OD: 0.82
Calvarial osteoblast [4]
  OD: 0.82
Calvarial osteoblast [5]
  OD: 0.25

## CCC(C)c1cc(C2C(C(=O)OC)=C(C)NC3=C2C(=O)CCC3)cc2cc(C(=O)c3ccc(OC)cc3)oc12 (centres undefined)
Calvarial osteoblast [1]
  OD: 1.37
Calvarial osteoblast [2]
  OD: 1.34
Calvarial osteoblast [3]
  OD: 1.09
Calvarial osteoblast [4]
  OD: 1.34
Calvarial osteoblast [5]
  OD: 0.37

## CCOC(=O)C1=C(C)NC2=C(C(=O)CC(C)(C)C2)C1c1cc(C(C)CC)c2oc(C(=O)c3ccc(OC)cc3)cc2c1 (centres undefined)
Calvarial osteoblast [1]
  OD: 1.08
Calvarial osteoblast [2]
  OD: 0.82
Calvarial osteoblast [3]
  OD: 1.3
Calvarial osteoblast [4]
  OD: 1.13
Calvarial osteoblast [5]
  OD: 0.51

## CCOC(=O)C1=C(C)NC2=C(C(=O)CCC2)C1c1cc(C(C)CC)c2oc(C(=O)c3ccc(Cl)cc3)cc2c1 (centres undefined)
Calvarial osteoblast [1]
  OD: 0.9
Calvarial osteoblast [2]
  OD: 1.02
Calvarial osteoblast [3]
  OD: 1.04
Calvarial osteoblast [4]
  OD: 0.79
Calvarial osteoblast [5]
  OD: 0.31

## CCOC(=O)C1=C(C)NC2=C(C(=O)CCC2)C1c1ccccc1 (centres undefined)
Calvarial osteoblast [1]
  OD: 1.26
Calvarial osteoblast [2]
  OD: 1.25
Calvarial osteoblast [3]
  OD: 1.43
Calvarial osteoblast [4]
  OD: 1.44
Calvarial osteoblast [5]
  OD: 0.74

## CCC(C)c1cc(C2C(C(=O)OC)=C(C)NC3=C2C(=O)CC(C)(C)C3)cc2cc(C(=O)c3ccc(OC)cc3)oc12 (centres undefined)
Calvarial osteoblast [1]
  OD: 0.97
Calvarial osteoblast [2]
  OD: 0.64
Calvarial osteoblast [3]
  OD: 1.14
Calvarial osteoblast [4]
  OD: 1.26
Calvarial osteoblast [5]
  OD: 0.29

## CCc1cc(C2C(C(=O)OC)=C(C)NC3=C2C(=O)CC(C)(C)C3)cc2cc(C(=O)c3ccc(OC)cc3)oc12 (centres undefined)
Calvarial osteoblast [1]
  OD: 1.26
Calvarial osteoblast [2]
  OD: 0.73
Calvarial osteoblast [3]
  OD: 1.19
Calvarial osteoblast [4]
  OD: 1.2
Calvarial osteoblast [5]
  OD: 0.18

## CCc1cc(C=O)cc2cc(C(=O)c3ccc(OC)cc3)oc12
Calvarial osteoblast [1]
  OD: 1.09
Calvarial osteoblast [2]
  OD: 1.11
Calvarial osteoblast [3]
  OD: 1.24
Calvarial osteoblast [4]
  OD: 1.03
Calvarial osteoblast [5]
  OD: 0.29

## COc1ccc(C(=O)c2cc3cc(C=O)cc(C(C)(C)C)c3o2)cc1
Calvarial osteoblast [1]
  OD: 1.33
Calvarial osteoblast [2]
  OD: 1.5
Calvarial osteoblast [3]
  OD: 1.7
Calvarial osteoblast [4]
  OD: 1.26
Calvarial osteoblast [5]
  OD: 0.59

## CCC(C)c1cc(C2C(C(=O)OC)=C(C)NC3=C2C(=O)CC(C)(C)C3)cc2cc(C(=O)c3ccc(C)cc3)oc12 (centres undefined)
Calvarial osteoblast [1]
  OD: 1.08
Calvarial osteoblast [2]
  OD: 1.16
Calvarial osteoblast [3]
  OD: 1.11
Calvarial osteoblast [4]
  OD: 1.13
Calvarial osteoblast [5]
  OD: 0.37

## CCOC(=O)C1=C(C)NC2=C(C(=O)CC(C)(C)C2)C1c1cc(CC)c2oc(C(=O)c3ccc(OC)cc3)cc2c1 (centres undefined)
Calvarial osteoblast [1]
  OD: 1.24
Calvarial osteoblast [2]
  OD: 1.45
Calvarial osteoblast [3]
  OD: 1.65
Calvarial osteoblast [4]
  OD: 1.72
Calvarial osteoblast [5]
  OD: 0.5

## CCOC(=O)C1=C(C)NC2=C(C(=O)CCC2)C1c1cc(CC)c2oc(C(=O)c3ccc(OC)cc3)cc2c1 (centres undefined)
Calvarial osteoblast [6]
  Activity: Active
Calvarial osteoblast [1]
  OD: 1.32
Calvarial osteoblast [2]
  OD: 1.49
Calvarial osteoblast [3]
  OD: 1.64
Calvarial osteoblast [4]
  OD: 1.8
Calvarial osteoblast [5]
  OD: 0.41
Calvarial osteoblast [7]
  fold change (FC): 2 - 5.5
Calvarial osteoblast [8]
  fold change (FC): 2 - 5.5
Calvarial osteoblast [9]
  fold change (FC): 2 - 5.5
Calvarial osteoblast [10]
  fold change (FC): 2 - 5.5
Calvarial osteoblast [11]
  fold change (FC): 2 - 5.5
Calvarial osteoblast [12]
  EC50: 10000 nM

## CCC(C)c1cc(C2C(C(=O)OC)=C(C)NC3=C2C(=O)CC(C)(C)C3)cc2cc(C(=O)c3ccc([N+](=O)[O-])cc3)oc12 (centres undefined)
Calvarial osteoblast [1]
  OD: 0.98
Calvarial osteoblast [2]
  OD: 1.03
Calvarial osteoblast [3]
  OD: 1.06
Calvarial osteoblast [4]
  OD: 0.76
Calvarial osteoblast [5]
  OD: 0.3

## CCOC(=O)C1=C(C)NC2=C(C(=O)CCC2)C1c1cc(C(C)(C)C)c2oc(C(=O)c3ccc(OC)cc3)cc2c1 (centres undefined)
Calvarial osteoblast [1]
  OD: 1.14
Calvarial osteoblast [2]
  OD: 1.14
Calvarial osteoblast [3]
  OD: 1.17
Calvarial osteoblast [4]
  OD: 1.77
Calvarial osteoblast [5]
  OD: 0.29

## CCC(C)c1cc(C2C(C(=O)OC)=C(C)NC3=C2C(=O)CCC3)cc2cc(C(=O)c3ccc(C)cc3)oc12 (centres undefined)
Calvarial osteoblast [1]
  OD: 0.99
Calvarial osteoblast [2]
  OD: 1.12
Calvarial osteoblast [3]
  OD: 1.17
Calvarial osteoblast [4]
  OD: 0.84
Calvarial osteoblast [5]
  OD: 0.25

## COC(=O)C1=C(C)NC2=C(C(=O)CC(C)(C)C2)C1c1cc(C(C)(C)C)c2oc(C(=O)c3ccc(OC)cc3)cc2c1 (centres undefined)
Calvarial osteoblast [1]
  OD: 0.79
Calvarial osteoblast [2]
  OD: 1.15
Calvarial osteoblast [3]
  OD: 1.1
Calvarial osteoblast [4]
  OD: 1.25
Calvarial osteoblast [5]
  OD: 0.36

## CCC(C)c1cc(C2C(C(=O)OC)=C(C)NC3=C2C(=O)CC(C)(C)C3)cc2cc(C(=O)c3ccc(Cl)cc3)oc12 (centres undefined)
Calvarial osteoblast [1]
  OD: 1.08
Calvarial osteoblast [2]
  OD: 0.85
Calvarial osteoblast [3]
  OD: 0.86
Calvarial osteoblast [4]
  OD: 0.23
Calvarial osteoblast [5]
  OD: 0.23

## CCC(C)c1cc(C=O)cc2cc(C(=O)c3ccc(C)cc3)oc12 (centres undefined)
Calvarial osteoblast [1]
  OD: 1.23
Calvarial osteoblast [2]
  OD: 1.16
Calvarial osteoblast [3]
  OD: 1.41
Calvarial osteoblast [4]
  OD: 1.42
Calvarial osteoblast [5]
  OD: 0.3
Calvarial osteoblast [12]
  EC50: 31.4 nM

## COC(=O)C1=C(C)NC2=C(C(=O)CCC2)C1c1cc(C(C)(C)C)c2oc(C(=O)c3ccc(OC)cc3)cc2c1 (centres undefined)
Calvarial osteoblast [1]
  OD: 1.19
Calvarial osteoblast [2]
  OD: 1.01
Calvarial osteoblast [3]
  OD: 1.07
Calvarial osteoblast [4]
  OD: 1.17
Calvarial osteoblast [5]
  OD: 0.32

## CCC(C)c1cc(C2C(C(=O)OC)=C(C)NC3=C2C(=O)CCC3)cc2cc(C(=O)c3ccc(Cl)cc3)oc12 (centres undefined)
Calvarial osteoblast [1]
  OD: 1.39
Calvarial osteoblast [2]
  OD: 1.48
Calvarial osteoblast [3]
  OD: 1.34
Calvarial osteoblast [4]
  OD: 1.31
Calvarial osteoblast [5]
  OD: 0.5

## CCC(C)c1cc(C=O)cc2cc(C(=O)c3ccc(Cl)cc3)oc12 (centres undefined)
Calvarial osteoblast [1]
  OD: 0.98
Calvarial osteoblast [2]
  OD: 0.78
Calvarial osteoblast [3]
  OD: 0.96
Calvarial osteoblast [4]
  OD: 0.77
Calvarial osteoblast [5]
  OD: 0.26

## CCC(C)c1cc(C=O)cc2cc(C(=O)c3ccc(OC)cc3)oc12 (centres undefined)
Calvarial osteoblast [1]
  OD: 1.35
Calvarial osteoblast [2]
  OD: 1.49
Calvarial osteoblast [3]
  OD: 1.59
Calvarial osteoblast [4]
  OD: 1.21
Calvarial osteoblast [5]
  OD: 0.58
Calvarial osteoblast [12]
  EC50: 10 nM
